Ecoli WT expand: growth inhibitors of wild-type E. coli, primary screen, strain BW25113, expanded library, OD600 | OD600 absorbance | growth inhibition, % at 100 µM | 0.15% of 98,000 active;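 active = growth inhibition above about 50% at one test dose, limit read from the data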;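 also: growth measured after 20 h incubation at 37 °C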
Pyk2 oligo antag: antagonists of Pyk2 self-association, primary screen, Q293 cells, FERM NanoBiT luminescence, HTS; stronger effect = lower value; z-score (the deposit names both 25 µM and 10 µM); 0.83% of 99,000 active;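 active = Z-score of -3 or lower, scaled per plate to the spread of control and sample wells; inactive = z-score above -3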;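 also: negative z-score means lost luminescence so less FERM oligomerization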
Target sequence (Q14289 whole entry, looked up): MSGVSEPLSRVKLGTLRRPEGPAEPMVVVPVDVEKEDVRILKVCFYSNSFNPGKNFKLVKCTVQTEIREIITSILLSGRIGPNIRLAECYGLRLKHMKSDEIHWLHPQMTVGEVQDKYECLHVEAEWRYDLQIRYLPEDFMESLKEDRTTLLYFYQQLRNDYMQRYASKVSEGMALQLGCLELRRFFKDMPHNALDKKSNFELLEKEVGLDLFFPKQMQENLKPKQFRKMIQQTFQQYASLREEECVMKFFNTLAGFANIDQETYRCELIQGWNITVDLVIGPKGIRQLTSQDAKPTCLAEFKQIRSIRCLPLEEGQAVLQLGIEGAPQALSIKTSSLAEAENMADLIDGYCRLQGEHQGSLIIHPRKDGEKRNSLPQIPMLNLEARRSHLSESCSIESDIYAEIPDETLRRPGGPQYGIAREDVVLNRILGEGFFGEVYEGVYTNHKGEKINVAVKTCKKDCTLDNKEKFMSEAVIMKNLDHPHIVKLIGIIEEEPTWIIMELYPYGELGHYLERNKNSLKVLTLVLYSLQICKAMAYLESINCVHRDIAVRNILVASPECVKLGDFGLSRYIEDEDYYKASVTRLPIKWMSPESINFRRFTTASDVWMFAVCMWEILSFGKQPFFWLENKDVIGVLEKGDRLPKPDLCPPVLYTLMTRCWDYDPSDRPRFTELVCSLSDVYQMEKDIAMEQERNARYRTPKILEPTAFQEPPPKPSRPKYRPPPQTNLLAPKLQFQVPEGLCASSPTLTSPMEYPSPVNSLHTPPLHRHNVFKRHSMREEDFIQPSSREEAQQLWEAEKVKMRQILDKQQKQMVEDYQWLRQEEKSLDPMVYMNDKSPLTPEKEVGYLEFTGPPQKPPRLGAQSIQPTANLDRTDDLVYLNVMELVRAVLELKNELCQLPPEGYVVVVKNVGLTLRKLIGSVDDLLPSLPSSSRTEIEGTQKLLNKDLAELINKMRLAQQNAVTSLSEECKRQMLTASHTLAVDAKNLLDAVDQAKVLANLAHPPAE
tolC growth inh: growth inhibitors of E. coli tolC mutant, primary screen, strain BW25113 ΔtolC::kan, 384-well | growth inhibition, % at 10 µM (by protocol) | OD615 | 2.2% of 65,000 active;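 active = growth inhibition at or above a cutoff equal to the mean over every tested compound plus 3 SD, cut at about 60% in these data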;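 also: growth measured after 20 h incubation at 37 °C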
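Doses: one dose of 10 µM final / Material: E. coli BW25113 ΔtolC::kan, tolC deletion mutant strain / Buffer or medium: LB with kanamycin 50 µg/mL / Evaluation: percent growth inhibition / Detection: optical density read at 615 nm / Incubation: 37 °C, 20 h exposure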
CD11b adhes inh: inhibitors of CD11b/CD18 adhesion to fibrinogen, primary screen, K562 cells, luminescence. inhibition, % at 10 µM. AID 1497, 2009. ATPlite luminescence; Mn2+ added to activate the integrin. Integrin beta-2 (Homo sapiens) + Integrin alpha-M (Homo sapiens), P05107+P11215. 0.54% of 93,000 active;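 active = primary inhibition of 50% or more at 10 µM, then 40% or more on retest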
Mac1 fbg enh: enhancers of CD11b/CD18 adhesion to fibrinogen, primary screen, K562 cells, luminescence; activation, % at 10 µM; 0.07% of 93,000 active; ATPlite luminescence;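 active = 10 µM primary screen giving 50% or more activity, confirmed by 40% or more on retest at that dose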
Starred values were filed as active, the others as inactive; · = not tested or not shown. A selection: hits, their analogues and other compounds. The true share with any hit is near 2.3%.

SMILES	Ecoli WT expand	Pyk2 oligo antag	tolC growth inh	CD11b adhes inh	Mac1 fbg enh
CN1/C(=C\C(=O)c2ccco2)C(C)(C)c2ccccc21	-2	-0.29	-11	-3	-1
CCCCCn1c(N2CCC(Cc3ccccc3)CC2)nc2c1c(=O)[nH]c(=O)n2C	·	·	71*	·	·
COc1ccc(-c2nc(CS(=O)(=O)CC(=O)NCCc3cc(OC)ccc3OC)c(C)o2)cc1	-8	0.17	10	·	·
CCCc1c(C(=O)OCC)[nH]c2c1C(=O)CCC2	2	·	46	1	-2
COc1cccc(C(=O)Nc2nnc(-c3cccs3)o2)c1	80*	·	69*	8	-1
CCCc1cc(-c2[nH]ncc2-c2ccc(C(=O)OCC)o2)c(O)cc1O	1	-2.1	43	2	6
Cc1noc(C)c1C(=O)Nc1nnc(-c2ccccc2)s1	-2	-1.1	-16	-12	6
Cc1nn(-c2ccccc2)c(C)c1C(=O)OCC(=O)Nc1ccc2c(c1)OCO2	-3	-1.4	17	2	-1
CC(C)COC(=O)NCCOC(=O)Nc1cccc(Cl)c1	25	1.1	89*	·	·
CCCCn1c(NC(=O)c2ccc(F)cc2)c(C#N)c2nc3ccccc3nc21	·	·	88*	·	·
CC(C)c1ccc(CC(C)C2C3=C(CCCC3=O)OC3=C2C(=O)CCC3)cc1 (stereo unspecified)	-2	-4.2*	·	-34	0
Cc1ccc(C)c(C(=O)CN2C3=NCCCN3c3ccccc32)c1	12	-0.16	·	·	·
CCOc1ccc(C(c2c(C)[nH][nH]c2=O)c2c(C)[nH][nH]c2=O)cc1OC	-1	0.29	·	5	-3
CCc1nnc(NC(=O)C2Cc3ccccc3CN2S(=O)(=O)c2ccc(C)cc2)s1 (stereo unspecified)	1	-3*	·	·	·
O=C1Nc2ccccc2C12OCC(COc1ccc(Cl)cc1)O2 (stereo unspecified)	12	-0.88	93*	12	10
COc1ccc(S(=O)(=O)N(CC(=O)N/N=C/c2cccs2)c2cc(C)cc(C)c2)cc1OC	-11	-3*	·	-24	4
COc1cc2cc(C(c3nnnn3C3CCCCC3)N(C)C3CCCCC3)c(=O)[nH]c2cc1OC (stereo unspecified)	-8	-0.76	75*	10	2
CCCOC(=O)c1ccc(-c2c(C)noc2-c2ccc(OC)cc2O)o1	-6	-2.9	99*	11	15
N#Cc1cn(CCOc2ccccc2F)c2ccccc12	-5	-2	74*	9	5
CCOC(=O)C1=C(C)NC(C)=C(C(=O)OCC)C1c1ccc(OC)cc1	5	-2.4	35	-15	0
Cc1[nH]nc2c1C(c1cccnc1)N(c1ccc(Br)cc1)C2=O (stereo unspecified)	·	-4*	1	·	·
COCCn1nnnc1C(c1ccc(OC)cc1)N1CCN(c2ccccc2F)CC1 (stereo unspecified)	4	-3.5*	-4	·	·
COc1ccc(S(=O)(=O)CC(O)CN2CCCC2=O)cc1 (stereo unspecified)	-5	1.6	·	·	·
CCOc1cc(N2CCOCC2)c(OCC)cc1NC(=O)C(NC(=O)c1ccco1)C(C)C (stereo unspecified)	2	0.37	-8	-9	-1
O=C(Oc1c(Cl)cc(Cl)c2cccnc12)c1ccco1	100*	-2.6	·	0	-2
SMILES	Ecoli WT expand	Pyk2 oligo antag	tolC growth inh	CD11b adhes inh	Mac1 fbg enh
CCOc1cc(CNCCO)cc(Br)c1OCc1ccc(Cl)cc1	78*	0.1	·	·	·
O=C(NCCCN1CCCCCC1)C1CC(=O)N(CCc2ccccc2)C1 (stereo unspecified)	0	0.59	-16	-2	82*
CCc1nc2ccccc2c(C(=O)OCC(=O)Nc2ccc(S(=O)(=O)N3CCOCC3)cc2)c1C	-2	-4.4*	30	10	-1
CCCCN=c1scc(-c2ccc3c(c2)NC(=O)CO3)n1N=C1CCCC1	22	0.23	·	35	-4
Cc1onc(-c2ccccc2)c1C(=O)Nc1nnc(-c2ccncc2)s1	-6	-3.2*	38	10	3
CC(C)CCN1C(=O)c2ccc(-c3nc4ccccc4c(=O)o3)cc2C1=O	-2	-3.3*	·	·	·
Cn1c(C(C#N)C(=O)c2sc3ccccc3c2Cl)nc2ccccc21 (stereo unspecified)	-29	-0.83	49	12	0
O=C1OC(C(=O)O)Cc2ccccc21 (stereo unspecified)	·	-0.1	·	·	·
CCN1CCN(CCNC(=O)C2CCCN(Cc3nc(-c4cccc(Cl)c4)oc3C)C2)CC1 (stereo unspecified)	-4	·	-11	6	0
Cc1cc(Cl)ccc1OCCCC(=O)N1CCCCC1	-5	0.01	·	7	0
O=S(=O)(Nc1cccc2ncccc12)c1cccs1	-2	-1.8	99*	-34	3
Cc1[nH]n(-c2ccccc2)c(=O)c1/C=N/Nc1nncc(-c2ccccc2)n1	93*	-1.3	·	30	-4
N#C/C(=N\Nc1ccccc1Cl)C(=O)c1ccccc1	-3	-1.2	·	104*	-11
CC1CCC(C(C)C)C(OC(=O)CSc2nc(N)cc(=O)[nH]2)C1 (stereo unspecified)	1	1.7	·	·	·
COc1ccc(CN(Cc2cc3cc4c(cc3[nH]c2=O)OCO4)C(=O)NC2CCCCC2)cc1	-14	-2.3	72*	-10	0
Cc1[nH]n(-c2nc(-c3cccc([N+](=O)[O-])c3)cs2)c(=O)c1C	·	1.1	·	·	·
COc1cc(-c2c(C#N)c(N)nc(SCc3ccncc3)c2C#N)cc(OC)c1OC	-12	-4.1*	21	11	0
Cc1cccc(N2CCN(C(=O)c3cn(C)c(=O)c4c3c3ccccc3n4C)CC2)c1C	-1	0.7	83*	4	1
COc1cc(C(C)=O)ccc1Oc1ncnc2c1cnn2-c1ccc(F)cc1	·	·	·	-1	2
CCN(CC)c1ccc(C(=O)n2cnc3ccccc32)cc1	-6	-0.66	78*	15	-5
CCOc1cc(-c2cc(-c3ccc(N)cc3)nc(N)c2C#N)ccc1O	5	-3.8*	29	-3	-2
CS(=O)(=O)N(CC(=O)NCCC1=CCCCC1)c1ccc2c(c1)OCO2	3	0.12	2	56	3
Cc1ccc(C(=O)/C=C/c2ccc(Br)cc2)o1	-11	0.05	·	·	·
CCOC(=O)C1CCCN(Cc2ccc(OCC)cc2)C1 (stereo unspecified)	-2	-0.32	·	-3	0
Fc1ccc(NC(=S)Nc2ccccc2OC(F)F)cc1Cl	·	·	·	101*	-10
Cc1cc(C)cc(NC(=O)C2(c3ccccc3)CC2(Cl)Cl)c1 (stereo unspecified)	-3	-2.4	·	6	-3
Cc1nc2c(C(=O)NCCC(C)C)c[nH]n2c(=O)c1Cc1ccccc1F	17	-1.8	·	81*	-9
